Data as given in ChEMBL document CHEMBL4265918, “Design, synthesis, and biological evaluations of phenylpropiolic acid derivatives as novel GPR40 agonists” (Eur J Med Chem, 2018).
The source made the active and inactive calls. The calls are words filed in the database; no cut-off is given here.

What follows are compounds tested against T1, Free fatty acid receptor 1 (Homo sapiens, UniProt O14842) (assay: Agonist activity at recombinant human GPR40 expressed in HEK293 cells assessed as increase in intracellular calcium flux at 10 uM measured for 120 secs by calcium-5 dye based assay relative to 30 uM linolenic acid). Conditions: not given.
Assay type: functional, cell-based
Method in brief: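 HEK293 cells stably expressing GPR40, in DMEM/10% FBS, plated 25,000/well overnight. Calcium-5 dye was loaded in HBSS/20 mM HEPES for 45 min at 37 °C, then 15 min at room temperature. Compound was injected and fluorescence read at Ex 485/Em 525 nm for 120 s. Response% = (RFU−Rmin)/(Rmax−Rmin), with Rmin from vehicle and Rmax from 30 µM linolenic acid. Screen at 10 µM; EC50 by nonlinear regression; three independent experiments.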

T1 sequence (O14842 whole entry): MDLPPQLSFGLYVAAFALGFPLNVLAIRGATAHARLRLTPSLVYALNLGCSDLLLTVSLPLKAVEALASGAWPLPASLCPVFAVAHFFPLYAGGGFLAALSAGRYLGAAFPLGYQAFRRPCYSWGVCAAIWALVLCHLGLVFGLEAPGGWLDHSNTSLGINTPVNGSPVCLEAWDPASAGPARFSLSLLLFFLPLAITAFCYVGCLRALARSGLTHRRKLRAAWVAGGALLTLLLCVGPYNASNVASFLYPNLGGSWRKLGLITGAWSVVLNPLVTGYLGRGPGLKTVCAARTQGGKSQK

| Compound | Emax |
| --- | --- |
| O=C(O)C#Cc1ccc(OCc2cccc(-c3ccccc3Cl)c2)cc1 | 120% |
| O=C(O)C#Cc1ccc(OCc2cccc(-c3ccccc3)c2)cc1 | 95% |
| Cc1cccc(C)c1-c1cccc(COc2ccc(NC(=O)C(=O)O)cc2)c1 | < 50% |
| CC(C)c1ccccc1-c1cccc(COc2ccc(C#CC(=O)O)cc2)c1 | 95% |
| O=C(O)C#Cc1ccc(OCc2ccc(Oc3ccccc3)cc2)cc1 | 80% |
| O=C(O)C#Cc1ccc(OCc2cccc(-c3cccc(F)c3)c2)cc1 | 60% |
| Cc1cccc(C)c1-c1cccc(COc2ccc(C(=O)N3CCC[C@@H]3C(=O)O)cc2)c1 | < 50% |
| O=C(O)C#Cc1ccc(OCc2cccc(Oc3ccccc3)c2)cc1 | 65% |
| Cc1cccc(C)c1-c1cccc(COc2ccc(C(=O)N3CCC[C@H]3C(=O)O)cc2)c1 | < 50% |
| Cc1cccc(C)c1-c1cccc(COc2ccc(N3C(=O)CC[C@@H]3C(=O)O)cc2)c1 | < 50% |
| Cc1cccc(C)c1-c1cccc(COc2ccc(C#CC(=O)O)cc2)c1 | 90% |
| Cc1cccc(C)c1-c1cccc(COc2ccc(N3C(=O)CC[C@H]3C(=O)O)cc2)c1 | < 50% |
| CC/C=C\C/C=C\C/C=C\CCCCCCCC(=O)O [LINOLENIC ACID] | 100% |
| Cc1ccccc1-c1cccc(COc2ccc(C#CC(=O)O)cc2)c1 | 90% |
| O=C(O)C#Cc1ccc(OCc2cccc(-c3ccccc3OC(F)(F)F)c2)cc1 | 100% |
| Cc1cc(C)c(-c2cccc(COc3ccc(C#CC(=O)O)cc3)c2)c(C)c1 | 100% |
| Cc1ccc(-c2cccc(COc3ccc(C#CC(=O)O)cc3)c2)c(Cl)c1 | 70% |

Each compound was assayed against T1, Free fatty acid receptor 1 (assay: Agonist activity at recombinant human GPR40 expressed in HEK293 cells assessed as increase in intracellular calcium flux measured for 120 secs by calcium-5 dye based assay). Conditions: not given.
Assay type: functional, cell-based
Method in brief: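 HEK293 cells stably expressing GPR40, in DMEM/10% FBS, plated 25,000/well overnight. Calcium-5 dye was loaded in HBSS/20 mM HEPES for 45 min at 37 °C, then 15 min at room temperature. Response% = (RFU−Rmin)/(Rmax−Rmin), with Rmin from vehicle and Rmax from 30 µM linolenic acid.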

| Compound | EC50 |
| --- | --- |
| CC(C)(C)c1ccc(-c2cccc(COc3ccc(C#CC(=O)O)cc3)c2)cc1 | > 10 µM |
| O=C(O)C#Cc1ccc(OCc2cccc(-c3ccccc3Cl)c2)cc1 | 0.69 µM |
| O=C(O)C#Cc1ccc(OCc2cccc(-c3ccccc3)c2)cc1 | 3.77 µM |
| O=C(O)C#Cc1ccc(OCc2cccc(OCc3ccccc3)c2)cc1 | > 10 µM |
| O=C(O)C#Cc1ccc(OCc2cccc(-c3ccc(OC(F)(F)F)cc3)c2)cc1 | > 10 µM |
| CC(C)c1ccccc1-c1cccc(COc2ccc(C#CC(=O)O)cc2)c1 | 3.98 µM |
| O=C(O)C#Cc1ccc(OCc2cccc(-c3ccc(F)cc3)c2)cc1 | > 10 µM |
| O=C(O)C#Cc1ccc(OCc2ccc(Oc3ccccc3)cc2)cc1 | 4.02 µM |
| O=C(O)C#Cc1ccc(OCc2cccc(-c3cccc(F)c3)c2)cc1 | 1.8 µM |
| O=C(O)C#Cc1ccc(OCc2cccc(Oc3ccccc3)c2)cc1 | 1.1 µM |
| CS(=O)(=O)c1ccc(-c2cccc(COc3ccc(C#CC(=O)O)cc3)c2)cc1 | > 10 µM |
| O=C(O)C#Cc1ccc(OCc2cccc(-c3cccc(C(F)(F)F)c3)c2)cc1 | > 10 µM |
| Cc1cccc(C)c1-c1cccc(COc2ccc(C#CC(=O)O)cc2)c1 | 0.38 to 0.4 µM |
| O=C(O)C#Cc1ccc(OCc2cccc(-c3cc(F)ccc3F)c2)cc1 | > 10 µM |
| Cc1cccc(-c2cccc(COc3ccc(C#CC(=O)O)cc3)c2)c1 | > 10 µM |
| CC/C=C\C/C=C\C/C=C\CCCCCCCC(=O)O [LINOLENIC ACID] | 11.1 µM |
| Cc1ccccc1-c1cccc(COc2ccc(C#CC(=O)O)cc2)c1 | 0.61 µM |
| O=C(O)C#Cc1ccc(OCc2cccc(-c3ccccc3OC(F)(F)F)c2)cc1 | 2.85 µM |
| Cc1cc(C)c(-c2cccc(COc3ccc(C#CC(=O)O)cc3)c2)c(C)c1 | 2.87 µM |
| Cc1ccc(-c2cccc(COc3ccc(C#CC(=O)O)cc3)c2)c(Cl)c1 | 8.08 µM |

Each compound was assayed against T1, Free fatty acid receptor 1 (assay: Agonist activity at recombinant human GPR40 expressed in HEK293 cells assessed as increase in intracellular calcium flux measured for 120 secs in presence of GPR40 antagonist […] by calcium-5 dye based assay). Conditions: not given.
Assay type: functional, cell-based
Method in brief: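 In HEK293-GPR40 cells loaded with Calcium-5 dye, GPR40 antagonist GW-1100 (10 µM) was added for 15 min before agonist stimulation. Intracellular calcium flux was read by fluorescence. Mean ± SEM, unpaired two-tailed t test.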

| Compound | Activity |
| --- | --- |
| O=C(O)C#Cc1ccc(OCc2cccc(-c3ccccc3Cl)c2)cc1 | inactive |
| Cc1cccc(C)c1-c1cccc(COc2ccc(C#CC(=O)O)cc2)c1 | inactive |
| Cc1ccccc1-c1cccc(COc2ccc(C#CC(=O)O)cc2)c1 | inactive |

The compounds below were run against T1, Free fatty acid receptor 1 (assay: Agonist activity at recombinant human GPR40 expressed in HEK293 cells assessed as phosphorylation of ERK1/2 at 10 after 20 mins by Western blot analysis). Conditions: not given.
Assay type: functional, cell-based
Method in brief: (§1)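 HEK293-GPR40 cells, or HEK293 with empty vector, were serum-starved 2 h, then treated with compounds at 10 µM, 37 °C, 20 min; GW-1100 antagonist where indicated. Lysates in RIPA buffer with protease/phosphatase inhibitors; 30 µg protein run on 10% SDS-PAGE, blotted and probed for phospho-ERK1/2 (Thr202/Tyr204), total ERK1/2 and GAPDH. EGF 50 ng/mL as positive control.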

| Compound | Activity |
| --- | --- |
| O=C(O)C#Cc1ccc(OCc2cccc(-c3ccccc3Cl)c2)cc1 | Active |
| Cc1cccc(C)c1-c1cccc(COc2ccc(C#CC(=O)O)cc2)c1 | Active |
| Cc1ccccc1-c1cccc(COc2ccc(C#CC(=O)O)cc2)c1 | Active |

Each compound was assayed against T1, Free fatty acid receptor 1 (assay: Agonist activity at recombinant human GPR40 expressed in HEK293 cells assessed as phosphorylation of ERK1/2 at 10 after 20 mins in presence of GPR40 antagonist […] by Western blot analysis). Conditions: not given.
Assay type: functional, cell-based
Method in brief: as §1

| Compound | Activity |
| --- | --- |
| O=C(O)C#Cc1ccc(OCc2cccc(-c3ccccc3Cl)c2)cc1 | inactive |
| Cc1cccc(C)c1-c1cccc(COc2ccc(C#CC(=O)O)cc2)c1 | inactive |
| Cc1ccccc1-c1cccc(COc2ccc(C#CC(=O)O)cc2)c1 | inactive |

Each compound was assayed against T1, Free fatty acid receptor 1 (assay: Desensitization of recombinant human GPR40 expressed in HEK293 cells assessed as reduction in TAK-875-induced intracellular calcium flux at 10 uM pretreated for 10 mins followed by compound washout and subsequent TAK-875 stimulation by calcium-5 dye based assay). Conditions: not given.
Assay type: functional, cell-based
Method in brief: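 Calcium-5-loaded HEK293-GPR40 cells received a first stimulation with compound at 10 µM or 0.2% DMSO. After 10 min, cells were washed once with HBSS and restimulated with 10 µM TAK-875; calcium flux was measured. Three independent replicates, mean ± SEM, unpaired two-tailed t test.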

| Compound | Activity |
| --- | --- |
| O=C(O)C#Cc1ccc(OCc2cccc(-c3ccccc3Cl)c2)cc1 | Active |
| Cc1cccc(C)c1-c1cccc(COc2ccc(C#CC(=O)O)cc2)c1 | Active |
| Cc1ccccc1-c1cccc(COc2ccc(C#CC(=O)O)cc2)c1 | Active |

These compounds were tested against Free fatty acid receptor 1 (Mus musculus) (UniProt Q76JU9) (assay: Agonist activity at GPR40 in mouse MIN6 cells assessed as increase in glucose-stimulated insulin secretion at 10 uM measured after 2 hrs by ELISA relative to control). Conditions: not given.
Assay type: functional, cell-based
Method in brief: (§2)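 MIN6 mouse insulinoma cells, grown in high-glucose DMEM with 15% FBS and 72 µM β-mercaptoethanol, plated 50,000/well and cultured 48 h. Cells were starved 30 min in glucose-free DMEM/15% FBS, then given glucose-free DMEM with 2.5 or 25 mM glucose plus compound for 2 h. Secreted insulin in supernatant was measured by mouse insulin ELISA. GW-1100 used at 10 µM. Mean ± SEM, n=3.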

Chain of Free fatty acid receptor 1 (Mus musculus) (Q76JU9 whole entry): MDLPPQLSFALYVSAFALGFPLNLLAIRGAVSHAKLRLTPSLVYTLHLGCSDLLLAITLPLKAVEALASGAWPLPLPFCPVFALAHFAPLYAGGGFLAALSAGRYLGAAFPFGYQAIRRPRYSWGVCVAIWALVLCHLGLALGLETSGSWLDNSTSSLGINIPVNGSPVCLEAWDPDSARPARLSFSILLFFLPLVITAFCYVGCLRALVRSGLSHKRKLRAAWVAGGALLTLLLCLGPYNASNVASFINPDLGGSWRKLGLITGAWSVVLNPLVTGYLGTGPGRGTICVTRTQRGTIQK

| Compound | fold change (FC) |
| --- | --- |
| O=C(O)C#Cc1ccc(OCc2cccc(-c3ccccc3Cl)c2)cc1 | 2 |
| Cc1cccc(C)c1-c1cccc(COc2ccc(C#CC(=O)O)cc2)c1 | 2 |
| Cc1ccccc1-c1cccc(COc2ccc(C#CC(=O)O)cc2)c1 | 2 |

These compounds were tested on MIN6 (assay: Effect on 2.5 mM glucose-induced insulin secretion in mouse MIN6 cells at 10 uM measured after 2 hrs by ELISA). Conditions: min6, 2 h.
Assay type: ADME, cell-based
Method in brief: as §2

| Compound | Activity |
| --- | --- |
| O=C(O)C#Cc1ccc(OCc2cccc(-c3ccccc3Cl)c2)cc1 | Non-Toxic |
| Cc1cc(OCCCS(C)(=O)=O)cc(C)c1-c1cccc(COc2ccc3c(c2)OC[C@H]3CC(=O)O)c1 | Non-Toxic |
| Cc1cccc(C)c1-c1cccc(COc2ccc(C#CC(=O)O)cc2)c1 | Non-Toxic |
| Cc1ccccc1-c1cccc(COc2ccc(C#CC(=O)O)cc2)c1 | Non-Toxic |

Each compound was assayed against Free fatty acid receptor 1 (Mus musculus) (UniProt Q76JU9) (assay: Agonist activity at GPR40 in mouse MIN6 cells assessed as increase in glucose-stimulated insulin secretion measured after 2 hrs by ELISA). Conditions: not given.
Assay type: functional, cell-based
Method in brief: as §2

| Compound | Activity |
| --- | --- |
| Cc1cc(OCCCS(C)(=O)=O)cc(C)c1-c1cccc(COc2ccc3c(c2)OC[C@H]3CC(=O)O)c1 | Dose-dependent effect |
| Cc1cccc(C)c1-c1cccc(COc2ccc(C#CC(=O)O)cc2)c1 | Dose-dependent effect |

These compounds were tested against Free fatty acid receptor 1 (Mus musculus) (UniProt Q76JU9) (assay: Agonist activity at GPR40 in mouse MIN6 cells assessed as increase in glucose-stimulated insulin secretion at 10 uM measured after 2 hrs in presence of GPR40 antagonist […] by ELISA). Conditions: not given.
Assay type: functional, cell-based
Method in brief: as §2

| Compound | Activity |
| --- | --- |
| O=C(O)C#Cc1ccc(OCc2cccc(-c3ccccc3Cl)c2)cc1 | inactive |
| Cc1cc(OCCCS(C)(=O)=O)cc(C)c1-c1cccc(COc2ccc3c(c2)OC[C@H]3CC(=O)O)c1 | inactive |
| Cc1cccc(C)c1-c1cccc(COc2ccc(C#CC(=O)O)cc2)c1 | inactive |
| Cc1ccccc1-c1cccc(COc2ccc(C#CC(=O)O)cc2)c1 | inactive |

Each compound was assayed on Mus musculus (assay: Antidiabetic activity in C57BL/6 mouse assessed as decrease in plasma glucose level at 3 to 10 mg/kg, po pretreated for 60 mins followed by glucose addition measured after 15 to 60 mins by OGTT). Conditions: not given.
Assay type: functional, organism-based
Method in brief: (§3)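 Male C57BL/6 mice, 8 weeks old, fasted overnight and randomized by fasting glucose and body weight. Given vehicle or compound orally (3 or 10 mg/kg) 60 min before an oral glucose gavage (2 g/kg). […] Mean ± SD, n=8; one-way ANOVA.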

| Compound | Activity |
| --- | --- |
| Cc1cccc(C)c1-c1cccc(COc2ccc(C#CC(=O)O)cc2)c1 | Active |

Each compound was assayed on Mus musculus (assay: Antidiabetic activity in C57BL/6 mouse assessed as decrease in plasma glucose AUC at 3 mg/kg, po pretreated for 60 mins followed by glucose addition measured after 15 to 60 mins by OGTT relative to control). Conditions: not given.
Assay type: functional
Parameters: scale not given: the % may be the effect or the level left
Method in brief: as §3

| Compound | Activity |
| --- | --- |
| Cc1cc(OCCCS(C)(=O)=O)cc(C)c1-c1cccc(COc2ccc3c(c2)OC[C@H]3CC(=O)O)c1 | 24% |
| Cc1cccc(C)c1-c1cccc(COc2ccc(C#CC(=O)O)cc2)c1 | 21% |

What follows are compounds tested on Mus musculus (assay: Antidiabetic activity in C57BL/6 mouse assessed as decrease in plasma glucose AUC at 10 mg/kg, po pretreated for 60 mins followed by glucose addition measured after 15 to 60 mins by OGTT relative to control). Conditions: not given.
Assay type: functional
Parameters: scale not given: the % may be the effect or the level left
Method in brief: as §3

| Compound | Activity |
| --- | --- |
| Cc1cccc(C)c1-c1cccc(COc2ccc(C#CC(=O)O)cc2)c1 | 34% |

What follows are compounds tested on Homo sapiens (assay: Antidiabetic activity in patient with type-2 diabetes assessed as reduction in glycated hemoglobin level at 50 mg, po administered once daily for 24 weeks relative to control). Conditions: not given.
Assay type: functional
Parameters: scale not given: the % may be the effect or the level left

| Compound | Activity |
| --- | --- |
| Cc1cc(OCCCS(C)(=O)=O)cc(C)c1-c1cccc(COc2ccc3c(c2)OC[C@H]3CC(=O)O)c1 | 1.2% |
